Published values gathered from unrelated publications.
Each line is one published result; the experiments were not run side by side.
PPO3: PPO3 (Agaricus bisporus, UniProt C7FF04)
STK16: Serine/threonine-protein kinase 16 (STK16, Homo sapiens, UniProt O75716)
TAOK3: Serine/threonine-protein kinase TAO3 (TAOK3, Homo sapiens, UniProt Q9H2K8)

Compound	target	test	conditions	endpoint	result
NC/C(=C\F)COc1cccc(Cn2c(=S)[nH]c(=O)c3[nH]cnc32)c1	Sigma non-opioid intracellular receptor 1 (SIGMAR1, Homo sapiens, UniProt Q99720)	ligand displacement, radioligand	10 µM	inhibition	< 50%
CCN1/C(=C/C(C)=O)Sc2ccc(F)cc21	5-hydroxytryptamine receptor 2A (HTR2A, Homo sapiens, UniProt P28223)	ligand displacement, radioligand	10 µM	inhibition	0.75%
Cc1ccc(CN2CCN(C(=O)/C=C/c3ccc(O)cc3O)CC2)cc1	PPO3	binding, SPR	–	kon	298 M⁻¹ s⁻¹
Cc1cc(F)cc2c(CCC(=O)N[C@@H]3C(=O)NC[C@H]3O)c(-c3ccc(F)cc3)[nH]c12	Adenosine receptor A2a (ADORA2A, Homo sapiens, UniProt P29274)	cell-free assay	10 µM	inhibition	15%
COc1ccc2oc(-c3ccc4nc(N)oc4c3)c/c(=N\c3ccccc3NC(=O)CCN)c2c1	Serine/threonine-protein kinase WNK1 (WNK1, Homo sapiens, UniProt Q9H4A3)	binding	1 µM	remaining binding	114%
C[C@]1(O)CCCN(c2nc(Nc3ccc(S(=O)(=O)N[C@H]4CC[C@H](CN5CCN(c6ccc(C7CCC(=O)NC7=O)cc6F)CC5)CC4)cc3F)ncc2C(F)(F)F)C1 (stereo partly shown)	STK16	binding, competition with immobilised ligand	1 µM	remaining binding	81%
O=C(CCc1cccc(O)c1)N1CCN(Cc2ccc(F)cc2)CC1	PPO3	binding, SPR	–	kon	153 M⁻¹ s⁻¹
C[C@]1(O)CCCN(c2nc(Nc3ccc(S(=O)(=O)N[C@H]4CC[C@H](CN5CCN(c6ccc(C7CCC(=O)NC7=O)cc6F)CC5)CC4)cc3Cl)ncc2C(F)(F)F)C1 (stereo partly shown)	TAOK3	binding, competition with immobilised ligand	1 µM	remaining binding	82%
CC(=O)ON=C1C=CC(=C(C#N)c2ccccc2)C=C1	Aurora kinase B (AURKB, Homo sapiens, UniProt Q96GD4)	enzyme activity, inhibitor, ADP detection	20 µM	activity vs control	75%
Cc1cc(O)c(-c2ccc([C@@H](C)CN(C)C)cc2)c2c1[nH]c(=O)c1sccc12	Interleukin-1 receptor-associated kinase-like 2 (IRAK2, Homo sapiens, UniProt O43187)	cell-free assay, inhibitor	0.1 µM, lysate	inhibition	13.1%
C1=C/COCc2cc(ccc2OCCN2CCCC2)Nc2nccc(n2)-c2cccc(c2)COC/1	Cytoplasmic tyrosine-protein kinase BMX (BMX, Homo sapiens, UniProt P51813)	binding	0.1 µM	remaining binding	95%
Cc1cc(S(=O)(=O)N[C@H]2CC[C@H](CN3CCN(c4ccc(C5CCC(=O)NC5=O)cc4F)CC3)CC2)ccc1Nc1ncc(C(F)(F)F)c(N2CCC[C@](C)(O)C2)n1 (stereo partly shown)	TAOK3	binding, competition with immobilised ligand	1 µM	remaining binding	54%
CCCCC(=O)Nc1ccc(-c2ccc3ncn(CCC)c(=O)c3c2)cn1	STK16	binding, competition with immobilised ligand	0.5 µM	remaining binding	99%
